Only some compounds are listed: those with a hit (about 1.6% of all), similar ones and a draw of the others.
T cell modulator: modulators of CD8 T cell-vesicle binding, primary screen, mouse 2C CD8+ T cells, flow cytometry; actives 0.068% (n = 330,000); AID 2052, 2009; 2C CD8+ T cell-vesicle binding; active compounds read low; response (vesicle binding), % at 7 µM;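 active = response, share of CD8 T cells binding vesicles, and their 90th percentile fluorescence all below set limits, cut at about 80% in these data, passing the limit was not always enough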;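 note: values below 100% mean blocked vesicle binding to the CD8+ T cells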
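Read-out – percent CD8+ FL2 mean versus row control · System – murine 2C transgenic CD8+ T lymphocytes · Times – 1.5 h cell–vesicle binding at 37 °C, then 20 min icy labelling · Control set – naked vesicles low, QL9 vesicles with vehicle high · Detection – cytometric PE anti-B7-1 and Alexa647 anti-CD8 signals after 1% paraformaldehyde fixation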
PfGluPho inh: PfG6PD enzyme inhibitors, primary screen, biochemical, fluorescence intensity, uHTS; PfGluPho enzyme, NADPH resazurin-diaphorase fluorescence; actives 0.78% (n = 350,000); inhibition, % at 20 µM;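 active = inhibition reaching at least a set limit at 20 µM in the primary screen, cut at about 59% in these data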
ATG4B inh: ATG4B protease inhibitors, primary screen, biochemical, fluorescence, uHTS. inhibition, % at 8.33 µM. AID 504462, 2011. ATG4B cleavage of LC3-PLA2, NBD-HPC fluorescence, 1 h. actives 0.51% (n = 340,000). Cysteine protease ATG4B (Homo sapiens), Q9Y4P1; in the data active = inhibition above about 40%
PKA-R1A activ: activators of PKA-R1A holoenzyme, primary screen, biochemical, fluorescence polarization, Cy5-IP20, bovine R1A, mouse PKAc | cAMP-dependent protein kinase type I-alpha regulatory subunit (Bos taurus) + … | PKA-R1A dissociation; scaled: DMSO 0%, 113 µM cGMP 100% | activation, % at 11.4 µM | actives 0.083% (n = 340,000);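 active = percent activation above the mean of all tested compounds plus 3 SD, cut at about 19% in these data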;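 note: higher means more PKAc released from R1A so a rise in polarization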
HKDC1 inh: HKDC1 hexokinase inhibitors, primary screen, biochemical, fluorescence, uHTS; actives 0.16% (n = 340,000); Q2TB90; inhibition, % at 20 µM; recombinant HKDC1, G6PDH/diaphorase resazurin coupled fluorescence;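 active = inhibition above about 35% when tested at 20 µM, limit read from the data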
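Test system: recombinant HKDC1 (HK5) hexokinase enzyme, produced in-house / Doses: 20 µM test compound, 1% DMSO / Timing: 90 min, room temperature / Detection: G6PDH/diaphorase-coupled fluorescence, 1 mM NADP, 100 µM resazurin, 525/613 nm / Control set: DMSO wells with and without enzyme mix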
PKA-R2B act: activators of PKA-R2B holoenzyme, primary screen, biochemical, fluorescence polarization, Cy5-IP20, human; PKA-R2B holoenzyme dissociation; R2B truncated from residue 108, S112A mutant; 0% DMSO only, 100% 113 µM cGMP; activation, % at 11.4 µM; actives 0.079% (n = 340,000); AID 504700, 2011;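 active = activation above a cutoff set at the mean over all compounds plus 3 SD, cut at about 18% in these data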;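 note: higher means more holoenzyme dissociation and a rise in polarization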
Target sequence (P31323 whole entry, looked up, other chains not shown, the tested form may be a part): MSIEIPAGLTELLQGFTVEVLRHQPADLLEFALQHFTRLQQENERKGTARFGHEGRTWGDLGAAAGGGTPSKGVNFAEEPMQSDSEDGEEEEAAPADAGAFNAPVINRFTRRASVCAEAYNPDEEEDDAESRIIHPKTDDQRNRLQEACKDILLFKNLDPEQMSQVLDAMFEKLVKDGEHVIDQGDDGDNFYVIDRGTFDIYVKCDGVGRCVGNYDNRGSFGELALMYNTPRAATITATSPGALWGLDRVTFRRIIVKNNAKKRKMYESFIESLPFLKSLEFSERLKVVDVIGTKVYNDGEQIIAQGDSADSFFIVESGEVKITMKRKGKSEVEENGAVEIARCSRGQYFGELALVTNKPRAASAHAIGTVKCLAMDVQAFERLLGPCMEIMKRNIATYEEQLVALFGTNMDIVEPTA
HKDC1 act conf: HKDC1 hexokinase activators, confirmation, biochemical, single concentration | shares compounds with HKDC1 inh | recombinant HKDC1, G6PDH/diaphorase resazurin fluorescence; active compounds read low | inhibition, % at 20 µM | actives 14% (n = 740);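 active = inhibition at or below a set negative limit, negative inhibition meaning the enzyme was activated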
Hits are given with their value; . = inactive; / = no result given.

SMILES | T cell modulator | PfGluPho inh | ATG4B inh | PKA-R1A activ | HKDC1 inh | PKA-R2B act | HKDC1 act conf
CC(C)CCOc1ccc(C(=O)NCC(c2ccco2)N(C)C)cc1 (stereo not drawn) | . | . | . | . | . | . | /
COc1ccc(S(=O)(=O)NCC(=O)NCc2cc(=O)n(C)c(=O)n2C)cc1 | . | . | . | . | . | . | /
CCCOc1ccc(/C=N/NC(=S)Nc2ccccc2[N+](=O)[O-])c(O)c1 | . | . | . | / | . | / | -48
COc1ccc(-c2oc(NC(=O)CCl)c(C#N)c2-c2ccc(OC)cc2)cc1 | . | . | . | . | 46 | . | .
O=C(NCCS(=O)(=O)NCc1cccnc1)c1ccccc1 | . | . | . | . | . | . | /
O=C(Oc1ccc2ccc(=O)oc2c1)c1ccccc1 | . | . | . | . | . | . | /
Cc1ccc(NC2c3ncccc3C(=O)N2c2ccccc2C)cc1C (stereo not drawn) | . | . | . | . | 56 | . | .
CC(C)(C)c1csc(NC(=O)CCS(=O)(=O)c2ccc(F)cc2)n1 | / | . | / | . | / | . | /
CCn1cc(C(=O)NCc2ccc(Cl)cc2)c(=O)c2cc(S(=O)(=O)N(C)C)ccc21 | . | . | . | . | . | . | /
O=C(NCCNC(=O)c1cc(Cl)ccc1Cl)c1ccccn1 | . | . | . | . | . | . | /
O=C(CNC(=O)/C=C/c1ccco1)N=Nc1c(O)[nH]c2ccccc12 | . | . | . | . | 51 | . | .
CCC(=O)Nc1cccc(NC(=O)c2cc3ccccc3o2)c1 | . | . | . | . | . | . | /
O=C1C(Cl)=C(N2CCN(c3ccccc3[N+](=O)[O-])CC2)C(=O)c2ccccc21 | . | . | . | . | 40 | . | .
Cc1ccc(NC(=O)OC(C)N2CCCCC2)cc1NC(=O)OC(C)N1CCCCC1 (stereo not drawn) | / | . | . | . | . | . | /
CC1(C)Cc2c(C#N)c(NCC3CCCO3)nc(-c3ccco3)c2CO1 (stereo not drawn) | . | . | . | . | . | . | /
CCOc1ccc(/C=C2/SC(=S)N(CCC(=O)Nc3ccc(C(=O)O)cc3)C2=O)cc1 | . | . | . | . | 43 | . | -42
O=C(Nc1ccc(N2CCN(C(=O)c3ccccc3)CC2)c(Cl)c1)c1ccc(Br)o1 | . | . | . | . | . | . | /
COc1cc2c(cc1OC)-c1cc(NCc3ccccn3)nc(=O)n1CC2 | . | . | . | . | 59 | . | .
CC1CCCN(C(=O)COC(=O)c2cc([N+](=O)[O-])ccc2N2CCOCC2)C1 (stereo not drawn) | . | . | . | . | 41 | . | .
O=C(c1ccc(N2C(=O)C3C4CC(C(Br)C4Br)C3C2=O)cc1)N1CCCCC1 (stereo not drawn) | / | . | . | . | . | . | /
O=C1COC(c2ccccc2)=CN1Cc1ccccc1 | / | . | . | . | . | . | /
O=C(O)c1cccc(-n2cccc2/C=C2/NC(=O)N(c3ccc(Cl)cc3)C2=O)c1 | / | . | . | . | 61 | . | .
COc1ccccc1C1=NNC(=Nc2cccc(S(=O)(=O)N(C)C)c2)SC1 | . | . | . | . | . | . | -177
S=C(NCCc1cccc(Cl)c1)NC1CCCCC1 | . | . | . | . | . | . | /
